Entries after “also recorded” stand apart in the source; their conditions may differ. Values belong to the molecule of their own block, whether it stands above or below them.
Assays:
[1] = tested on: K-Ras^G12C; settings: cited from earlier work
[2] = biological target: T1, cathepsin L (Homo sapiens, UniProt P07711); settings: cited from earlier work; for kinact: cathepsin L, range stated for both compounds and both enzymes
[3] = biological target: T2, Cathepsin B (Homo sapiens, UniProt P07858); settings: cited from earlier work; for kinact: cathepsin B, range stated for both compounds and both enzymes
[4] = biological target: T1, cathepsin L; test: Cathepsin L inhibition kinetics; format: biochemical
[5] = biological target: T1, cathepsin L; test: Irreversibility study; format: biochemical; settings: 50 μM compound preincubated with Cathepsin L (10 nM), gel filtration
Method in brief: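 Test compound at 50 μM was preincubated with cathepsin L at 10 nM, then passed through a desalting spin column. Flow-through aliquots were assayed for recovery of enzyme activity at several time points.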

[6] = biological target: T2, Cathepsin B; test: Cathepsin B inhibition with and without preincubation; format: biochemical; settings: with and without preincubation of the inhibitor
[7] = biological target: T3, Calpain I (Homo sapiens, UniProt P07384); test: Calpain I inhibition with and without preincubation; format: biochemical; settings: with and without preincubation of the inhibitor
T3 sequence (P07384 1-714): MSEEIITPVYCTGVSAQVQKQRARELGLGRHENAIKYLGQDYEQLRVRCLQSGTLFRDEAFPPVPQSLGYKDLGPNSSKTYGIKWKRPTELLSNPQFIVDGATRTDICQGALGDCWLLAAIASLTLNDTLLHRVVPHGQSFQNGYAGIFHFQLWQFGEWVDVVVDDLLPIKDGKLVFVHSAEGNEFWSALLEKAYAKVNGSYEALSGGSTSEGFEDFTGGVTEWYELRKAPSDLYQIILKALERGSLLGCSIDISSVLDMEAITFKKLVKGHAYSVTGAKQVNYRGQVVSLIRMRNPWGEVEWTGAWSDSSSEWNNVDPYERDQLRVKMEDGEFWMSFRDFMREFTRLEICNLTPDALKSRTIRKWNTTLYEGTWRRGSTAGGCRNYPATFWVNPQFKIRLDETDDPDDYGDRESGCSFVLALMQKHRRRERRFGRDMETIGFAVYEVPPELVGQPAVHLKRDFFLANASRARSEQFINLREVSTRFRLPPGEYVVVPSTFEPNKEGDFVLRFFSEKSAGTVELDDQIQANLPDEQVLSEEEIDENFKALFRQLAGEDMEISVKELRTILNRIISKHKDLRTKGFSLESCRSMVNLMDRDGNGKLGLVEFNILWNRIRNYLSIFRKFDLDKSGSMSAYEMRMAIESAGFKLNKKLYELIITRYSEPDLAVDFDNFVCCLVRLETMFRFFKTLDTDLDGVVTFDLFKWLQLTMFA
T3 sequence (P04632 1-268 partner): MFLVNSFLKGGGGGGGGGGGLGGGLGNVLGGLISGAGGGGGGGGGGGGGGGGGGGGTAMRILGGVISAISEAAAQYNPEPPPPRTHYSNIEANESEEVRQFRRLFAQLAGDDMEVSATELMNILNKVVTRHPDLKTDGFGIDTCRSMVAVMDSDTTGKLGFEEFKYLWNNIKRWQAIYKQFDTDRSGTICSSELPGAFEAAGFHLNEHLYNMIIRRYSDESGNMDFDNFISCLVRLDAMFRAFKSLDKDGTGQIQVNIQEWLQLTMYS

[8] = biological target: T4, USP8 (Homo sapiens, UniProt P40818); test: USP8 inhibition with and without preincubation; format: biochemical; settings: with and without preincubation of the inhibitor
T4 sequence (P40818 1-1118): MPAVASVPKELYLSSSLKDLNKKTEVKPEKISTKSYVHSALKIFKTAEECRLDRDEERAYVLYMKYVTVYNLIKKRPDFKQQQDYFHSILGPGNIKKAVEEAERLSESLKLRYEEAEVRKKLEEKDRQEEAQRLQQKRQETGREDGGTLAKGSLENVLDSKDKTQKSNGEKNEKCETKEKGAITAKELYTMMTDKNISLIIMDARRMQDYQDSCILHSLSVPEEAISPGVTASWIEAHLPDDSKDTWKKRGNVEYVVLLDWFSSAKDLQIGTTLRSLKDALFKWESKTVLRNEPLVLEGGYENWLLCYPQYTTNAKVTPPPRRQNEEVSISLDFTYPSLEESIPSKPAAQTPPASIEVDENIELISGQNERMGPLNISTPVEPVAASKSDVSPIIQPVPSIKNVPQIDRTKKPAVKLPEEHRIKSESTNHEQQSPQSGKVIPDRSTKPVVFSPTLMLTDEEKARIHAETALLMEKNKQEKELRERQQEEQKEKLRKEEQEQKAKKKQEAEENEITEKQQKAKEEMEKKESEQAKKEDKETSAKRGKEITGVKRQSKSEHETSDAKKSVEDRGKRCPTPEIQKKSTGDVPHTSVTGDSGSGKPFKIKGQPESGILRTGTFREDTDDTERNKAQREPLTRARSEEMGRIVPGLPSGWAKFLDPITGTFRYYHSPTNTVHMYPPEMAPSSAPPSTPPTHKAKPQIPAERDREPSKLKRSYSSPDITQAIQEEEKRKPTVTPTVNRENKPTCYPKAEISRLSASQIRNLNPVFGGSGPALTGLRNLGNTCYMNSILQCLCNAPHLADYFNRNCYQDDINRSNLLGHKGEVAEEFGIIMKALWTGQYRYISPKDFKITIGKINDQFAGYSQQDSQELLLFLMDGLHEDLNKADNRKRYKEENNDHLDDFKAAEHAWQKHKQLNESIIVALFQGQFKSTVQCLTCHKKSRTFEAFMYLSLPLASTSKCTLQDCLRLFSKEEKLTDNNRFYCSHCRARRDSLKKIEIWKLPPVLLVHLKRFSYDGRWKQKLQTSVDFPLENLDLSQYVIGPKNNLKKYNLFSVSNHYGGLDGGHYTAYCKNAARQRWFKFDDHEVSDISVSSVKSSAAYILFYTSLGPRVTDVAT

T1 sequence (P07711 114-333): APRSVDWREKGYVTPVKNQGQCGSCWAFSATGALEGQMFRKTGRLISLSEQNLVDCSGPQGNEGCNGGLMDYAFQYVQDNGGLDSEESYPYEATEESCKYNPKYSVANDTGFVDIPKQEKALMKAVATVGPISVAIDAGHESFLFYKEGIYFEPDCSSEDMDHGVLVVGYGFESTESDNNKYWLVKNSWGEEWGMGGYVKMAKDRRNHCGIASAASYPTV

SMILES: C=CC(=O)N1CCN(c2ncnc3c(F)c(-c4c(O)cccc4F)c(Cl)cc23)CC1 [ARS-1620]
activity in vivo [1]: active in vivo

SMILES: O=C(N[C@H](/C=C/S(=O)(=O)c1ccccc1)CCc1ccccc1)[C@H](Cc1ccccc1)NC(=O)N1CCOCC1 [compound 7]
kinact [2]: 0.17 to 0.36 s⁻¹ | selectivity cathepsin L vs B as judged by Ki values [2]: more selective at inhibiting cathepsin L | kinact [3]: 0.17 to 0.36 s⁻¹

SMILES: O=C(N[C@H](/C=C/S(=O)(=O)c1ccccc1)CCc1ccccc1)[C@H](Cc1cc(I)c(O)c(I)c1)NC(=O)N1CCOCC1 [compound 8]
kinact [2]: 0.17 to 0.36 s⁻¹ | selectivity cathepsin L vs B as judged by Ki values [2]: reversed selectivity | kinact [3]: 0.17 to 0.36 s⁻¹ | potency for cathepsin B (kinact/Ki values) ([3]; relative to compound 7): increased potency

inhibition of cathepsin L [4]: time and dose dependent inhibition
SMILES: C[C@@H](Oc1ccc(Br)cc1Br)C(=O)NC/C=C/S(C)(=O)=O [compound 11]

mode of inhibition (shift of substrate Km) ([4]; varying concentrations of compound): substrate competitive inhibitor | reversibility of inhibition [5]: irreversibly
SMILES: CS(=O)(=O)/C=C/CNC(=O)COc1ccc(Br)cc1Br [compound 13]
inhibition of Cathepsin B [6]: did not inhibit; also recorded: does not inhibit | inhibition of Calpain I [7]: did not inhibit; also recorded: does not inhibit | inhibition of USP8 [8]: did not inhibit; also recorded: does not inhibit
